# Data taken from ChEMBL document CHEMBL3286335, “Synthesis of 2,3,6-trideoxy sugar triazole hybrids as potential new broad spectrum antimicrobial agents” (Eur J Med Chem, 2014).
# Tests used:
# Candida albicans [1] = test: Antimicrobial activity against Candida albicans after 48 hrs by microbroth dilution method; format: functional
# In short: (§1)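 Broth microdilution per NCCLS guidelines. Bacteria in Mueller-Hinton broth; fungi in MOPS-buffered RPMI 1640. Test compounds at 50-0.36 µg/mL, standard drugs over 32-0.0018 µg/mL. Inoculum 1-5 × 10^3 cells/mL, 35 °C in a moist chamber. A492 read at 24 h for bacteria, 48 h for C. albicans, 72 h for A. fumigatus, C. neoformans and S. schenckii, 96 h for T. mentagrophytes. MIC taken as 90% growth inhibition relative to growth control.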
# L929 [2] = test: Cytotoxicity against mouse L929 cells assessed as change in morphology at MIC after 24 hrs using Giemsa staining by phase contrast microscopy; format: cell-based; details: l929, 24 h
# In short: (§2)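 Mouse fibroblast L929 cells grown in DMEM with 10% FBS and antibiotic/antimycotic at 37 °C, 5% CO2. Medium switched to serum-free DMEM at 90% confluency, then compounds added (DMSO stocks) for 24 h. Cells fixed, stained with Giemsa for 30 min at 37 °C, washed with PBS, air dried and examined by phase-contrast microscopy.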
# Klebsiella pneumoniae [3] = test: Antimicrobial activity against Klebsiella pneumoniae ATCC 27736 after 24 hrs by microbroth dilution method; format: functional; details: ATCC 27736, 24 h; in short: as §1
# L929 [4] = test: Cytotoxicity against mouse L929 cells assessed as change in morphology at 50 ug/ml after 24 hrs using Giemsa staining by phase contrast microscopy; format: cell-based; details: l929, 24 h; in short: as §2
# [5] = tested on: Trichophyton mentagrophytes; test: Ratio of fluconazole MIC to compound MIC for Trichophyton mentagrophytes after 96 hrs by microbroth dilution method; format: functional
# Staphylococcus aureus [6] = test: Antimicrobial activity against vancomycin-resistant Staphylococcus aureus after 24 hrs by microbroth dilution method; format: functional
# In short: (§3)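 Microbroth dilution in Mueller Hinton broth, following NCCLS guidelines. Test compounds were run at 50-0.36 µg/mL against an initial inoculum of 1-5 × 10^3 cells/mL. Plates were incubated in a moist chamber at 35 °C, and absorbance at 492 nm was read after 24 h. MIC was taken as 90% growth inhibition relative to the growth control.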
# [7] = tested on: Trichophyton mentagrophytes; test: Ratio of miconazole MIC to compound MIC for Trichophyton mentagrophytes after 96 hrs by microbroth dilution method; format: functional
# Aspergillus fumigatus [8] = test: Antimicrobial activity against Aspergillus fumigatus after 72 hrs by microbroth dilution method; format: functional; in short: as §1
# Sporothrix schenckii = test: Antimicrobial activity against Sporothrix schenckii after 72 hrs by microbroth dilution method; format: functional; in short: as §1
# L929 [9] = test: Cytotoxicity against mouse L929 cells assessed as reduction in cell viability after 24 hrs by MTT assay; format: cell-based; details: l929, 24 h
# In short: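 L929 fibroblasts in DMEM with 10% FBS at 37 °C, 5% CO2. Seeded at 1×10^3 cells per well, switched to serum-free DMEM at 90% confluency. Compounds from 1 mg/mL DMSO stocks tested at nine twofold dilutions for 24 h. MTT readout: viability = (A570−A630) sample / (A570−A630) control × 100.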
# Staphylococcus aureus [10] = test: Antimicrobial activity against Staphylococcus aureus ATCC 25923 after 24 hrs by microbroth dilution method; format: functional; details: ATCC 25923, 24 h; in short: as §1
# Staphylococcus aureus [11] = test: Antimicrobial activity against methicillin-resistant Staphylococcus aureus after 24 hrs by microbroth dilution method; format: functional; in short: as §3
# Cryptococcus neoformans = test: Antimicrobial activity against Cryptococcus neoformans after 72 hrs by microbroth dilution method; format: functional; in short: as §1
# Pseudomonas aeruginosa = test: Antimicrobial activity against Pseudomonas aeruginosa ATCC BAA-427 after 24 hrs by microbroth dilution method; format: functional; details: ATCC BAA-427, 24 h; in short: as §1
# [12] = tested on: Trichophyton mentagrophytes; test: Antimicrobial activity against Trichophyton mentagrophytes after 96 hrs by microbroth dilution method; format: functional; in short: as §1
# Escherichia coli = test: Antimicrobial activity against Escherichia coli ATCC 9637 after 24 hrs by microbroth dilution method; format: functional; details: ATCC 9637, 24 h; in short: as §1
# Staphylococcus aureus [13] = test: Ratio of vancomycin MIC to compound MIC for Staphylococcus aureus ATCC 25923 after 24 hrs by microbroth dilution method; format: functional
# Klebsiella pneumoniae [14] = test: Ratio of ampicillin MIC to compound MIC for Klebsiella pneumoniae ATCC 27736 after 24 hrs by microbroth dilution method; format: functional
# Klebsiella pneumoniae [15] = test: Ratio of methicillin MIC to compound MIC for Klebsiella pneumoniae ATCC 27736 after 24 hrs by microbroth dilution method; format: functional
# Staphylococcus aureus [16] = test: Ratio of ampicillin MIC to compound MIC for Staphylococcus aureus ATCC 25923 after 24 hrs by microbroth dilution method; format: functional
# Klebsiella pneumoniae [17] = test: Ratio of gentamycin MIC to compound MIC for Klebsiella pneumoniae ATCC 27736 after 24 hrs by microbroth dilution method; format: functional
# Klebsiella pneumoniae [18] = test: Ratio of vancomycin MIC to compound MIC for Klebsiella pneumoniae ATCC 27736 after 24 hrs by microbroth dilution method; format: functional
# Candida albicans [19] = test: Ratio of miconazole MIC to compound MIC for Candida albicans after 48 hrs by microbroth dilution method; format: functional
# Aspergillus fumigatus [20] = test: Ratio of clotrimazole MIC to compound MIC for Aspergillus fumigatus after 72 hrs by microbroth dilution method; format: functional
# Aspergillus fumigatus [21] = test: Ratio of miconazole MIC to compound MIC for Aspergillus fumigatus after 72 hrs by microbroth dilution method; format: functional
SMILES,MIC (Candida albicans [1]),Activity (L929 [2]),MIC (Klebsiella pneumoniae [3]),Activity (L929 [4]),MIC (Staphylococcus aureus [6]),MIC (Aspergillus fumigatus [8]),MIC (Sporothrix schenckii),Activity (L929 [9]),MIC (Staphylococcus aureus [10]),MIC (Staphylococcus aureus [11]),MIC (Cryptococcus neoformans),MIC (Pseudomonas aeruginosa),MIC [12],MIC (Escherichia coli),Ratio (Staphylococcus aureus [13]),Ratio (Staphylococcus aureus [16]),other results
CCCCO[C@@H]1C=CC(=O)[C@@H](Cn2cc(CCCCl)nn2)O1,25 µg/mL,Non-toxic,> 50 µg/mL,Toxic,> 50 µg/mL,> 50 µg/mL,3.12 µg/mL,Dose-dependent effect,12.5 µg/mL,> 50 µg/mL,50 µg/mL,> 50 µg/mL,0.39 µg/mL,> 50 µg/mL,,,Ratio [5]: 40; Ratio [7]: 2
CCCCCCCCc1cn(C[C@H]2O[C@H](OCCC(C)C)C=CC2=O)nn1,> 50 µg/mL,Non-toxic,0.78 µg/mL,Toxic,3.12 µg/mL,> 50 µg/mL,50 µg/mL,Dose-dependent effect,0.78 µg/mL,3.12 µg/mL,> 50 µg/mL,> 50 µg/mL,3.12 µg/mL,> 50 µg/mL,16,16,Ratio (Klebsiella pneumoniae [14]): 16; Ratio (Klebsiella pneumoniae [15]): 8; Ratio (Klebsiella pneumoniae [17]): 2; Ratio (Klebsiella pneumoniae [18]): 16
CCCCCCCCc1cn(C[C@H]2O[C@H](OCCCC)C=CC2=O)nn1,6.25 µg/mL,,> 50 µg/mL,,> 50 µg/mL,> 50 µg/mL,25 µg/mL,,6.25 µg/mL,> 50 µg/mL,25 µg/mL,> 50 µg/mL,6.25 µg/mL,> 50 µg/mL,,,Ratio (Candida albicans [19]): 4
CC(C)CCO[C@@H]1C=CC(=O)[C@@H](Cn2cc(C(C)(C)C)nn2)O1,25 µg/mL,Non-toxic,> 50 µg/mL,Toxic,12.5 µg/mL,> 50 µg/mL,12.5 µg/mL,Dose-dependent effect,1.56 µg/mL,12.5 µg/mL,25 µg/mL,> 50 µg/mL,> 50 µg/mL,> 50 µg/mL,,,
CC(C)CCO[C@@H]1C=CC(=O)[C@@H](Cn2cc(-c3ccccc3)nn2)O1,12.5 µg/mL,Non-toxic,3.12 µg/mL,Toxic,12.5 µg/mL,50 µg/mL,12.5 µg/mL,Dose-dependent effect,6.25 µg/mL,12.5 µg/mL,25 µg/mL,50 µg/mL,50 µg/mL,50 µg/mL,,,
CC(C)CCO[C@@H]1C=CC(=O)[C@@H](Cn2cc(-c3ccc(F)cc3)nn2)O1,6.25 µg/mL,Non-toxic,> 50 µg/mL,Toxic,3.12 µg/mL,50 µg/mL,6.25 µg/mL,Dose-dependent effect,0.78 µg/mL,3.12 µg/mL,50 µg/mL,> 50 µg/mL,1.56 µg/mL,> 50 µg/mL,16,16,Ratio (Candida albicans [19]): 4
CC(C)CCO[C@@H]1C=CC(=O)[C@@H](Cn2cc(COCC34CC5CC(CC(C5)C3)C4)nn2)O1,> 50 µg/mL,Non-toxic,0.78 µg/mL,Toxic,3.12 µg/mL,1.56 µg/mL,50 µg/mL,Dose-dependent effect,1.56 µg/mL,3.12 µg/mL,50 µg/mL,50 µg/mL,1.56 µg/mL,50 µg/mL,,,Ratio (Klebsiella pneumoniae [14]): 16; Ratio (Klebsiella pneumoniae [15]): 8; Ratio (Klebsiella pneumoniae [17]): 2; Ratio (Klebsiella pneumoniae [18]): 16; Ratio (Aspergillus fumigatus [20]): 5; Ratio (Aspergillus fumigatus [21]): 8
CCCCCCCCc1cnnn1C[C@H]1O[C@H](OCCC(C)C)C=CC1=O,50 µg/mL,Non-toxic,50 µg/mL,Toxic,12.5 µg/mL,> 50 µg/mL,6.25 µg/mL,Dose-dependent effect,0.78 µg/mL,12.5 µg/mL,25 µg/mL,> 50 µg/mL,25 µg/mL,> 50 µg/mL,16,16,
